Measured values taken from ChEMBL document CHEMBL1147042, “Modafinil enhances thalamocortical activity by increasing neuronal electrotonic coupling” (2007).
The source made the active and inactive calls. No cut-off for these calls is given here.

Tests used:
Thalamocortex [1] = assay: Induction of 40-Hz shock-stimulated C57BL/6 mouse thalamocortical activity assessed as increase in peak amplitude at 100 uM after 15 mins by voltage-sensitive dye imaging method; type: functional, Brain
Summary of the method: (§1)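 Thalamocortical slices (350–400) came from C57BL/6 mice of either sex, P7–20, anesthetized with pentobarbital 120 mg/kg i.p. Slices recovered at 35°C for ≥30 min, then sat in oxygenated ACSF (pH 7.4) at 32°C. They were stained with RH 414 or di-4-ANEPPS (0.025 mg/ml). White matter received 10-Hz and/or 40-Hz electrical stimulation. Modafinil was bath-perfused and read at 15 min. Signal was ΔF/F.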

Rattus norvegicus [2] = species on record: Rattus norvegicus; assay: Increase in electronic coupling of Long-Evans rat inferior olivary neurons at 150 uM by single-patch clamp method; type: functional
Summary of the method: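 Paired patch recording was done at 32°C in ACSF. Hyperpolarizing current was injected into one neuron of a pair. Coupling coefficient = coupled-cell response ÷ injected-cell response, averaged over 10–20 trials. Measured before and after 150 μM modafinil; n = 7 pairs.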

Rattus norvegicus [3] = species on record: Rattus norvegicus; assay: Reversal of increase in electronic coupling in Sprague-Dawley rat cortical interneurons assessed as input conductance change at 50 uM in presence of gap junction inhibitor mefloquine by […]; type: functional
Rattus norvegicus [4] = species on record: Rattus norvegicus; assay: Increase in electronic coupling in Sprague-Dawley rat cortical interneurons assessed as input conductance change at 50 uM by […]; type: functional
Thalamocortex [5] = assay: Effect on excitatory synaptic transmission in C57BL/6 mouse thalamocortical slices assessed as increase in input conductance in presence of GABAA, GABAB and NMDA blockers by single patch clamp recording; type: functional, Brain
Thalamocortex [6] = assay: Induction of 10-Hz shock-stimulated C57BL/6 mouse thalamocortical activity assessed as increase in slope of rising phase at 0.2 uM after 15 mins by voltage-sensitive dye imaging method; type: functional, Brain; summary of the method: as §1
Cortex [7] = assay: Induction of 10-Hz shock-stimulated Sprague-Dawley rat cortical activity assessed as increase in slope of rising phase after 15 mins by voltage-sensitive dye imaging method; type: functional
Summary of the method: (§2)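 Rat barrel-cortex slices (300–450 μm) came from Sprague–Dawley rats of either sex, P10–18. Slices recovered at 35°C for ≥30 min, then were held in oxygenated ACSF (pH 7.4) at 32°C. Staining used RH 414 or di-4-ANEPPS (0.025 mg/ml). White matter was stimulated at 10 Hz or 40 Hz. Modafinil was applied for 15 min. Optical response was taken as fractional fluorescence ΔF/F.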

Thalamocortex [8] = assay: Induction of 10-Hz shock-stimulated C57BL/6 mouse thalamocortical activity assessed as increase in peak amplitude at 0.2 uM after 15 mins by voltage-sensitive dye imaging method; type: functional, Brain; summary of the method: as §1
Thalamocortex [9] = assay: Induction of 10-Hz shock-stimulated C57BL/6 mouse thalamocortical activity assessed as increase in slope of rising phase after 15 mins by voltage-sensitive dye imaging method; type: functional, Brain; summary of the method: as §1
Cortex [10] = assay: Induction of 10-Hz shock-stimulated Sprague-Dawley rat cortical activity assessed as increase in slope of rising phase at 0.2 uM after 15 mins by voltage-sensitive dye imaging method; type: functional; summary of the method: as §2
Cortex [11] = assay: Induction of 40-Hz shock-stimulated Sprague-Dawley rat cortical activity assessed as increase in peak amplitude at 100 uM after 15 mins by voltage-sensitive dye imaging method; type: functional; summary of the method: as §2
Thalamocortex [12] = assay: Effect on C57BL/6 mouse thalamocortical activity in presence of CaMK2 inhibitor KN93 by voltage-sensitive dye imaging method; type: functional; details: Brain
Thalamocortex [13] = assay: Induction of 40-Hz shock-stimulated C57BL/6 mouse thalamocortical activity assessed as increase in slope of rising phase after 15 mins by voltage-sensitive dye imaging method; type: functional, Brain; summary of the method: as §1
Cortex [14] = assay: Induction of 10-Hz shock-stimulated Sprague-Dawley rat cortical activity assessed as increase in peak amplitude at 0.2 uM after 15 mins by voltage-sensitive dye imaging method; type: functional; summary of the method: as §2
Thalamocortex [15] = assay: Induction of 40-Hz shock-stimulated C57BL/6 mouse thalamocortical activity assessed as increase in slope of rising phase at 0.2 uM after 15 mins by voltage-sensitive dye imaging method; type: functional, Brain; summary of the method: as §1
[16] = Increase in electronic coupling in Sprague-Dawley rat cortical interneurons assessed as coupling coefficient at 100 uM by […]; type: functional
Cortex [17] = assay: Induction of 40-Hz shock-stimulated Sprague-Dawley rat cortical activity assessed as increase in slope of rising phase at 0.2 uM after 15 mins by voltage-sensitive dye imaging method; type: functional; summary of the method: as §2
Thalamocortex [18] = assay: Effect on paired-pulse ventrobasal stimulation induced excitatory postsynaptic current in 40-Hz shock-stimulated C57BL/6 mouse thalamocortical slices; type: functional, tissue-based; details: Brain
Cortex [19] = assay: Induction of 40-Hz shock-stimulated Sprague-Dawley rat cortical activity assessed as increase in slope of rising phase after 15 mins by voltage-sensitive dye imaging method; type: functional; summary of the method: as §2
Thalamocortex [20] = assay: Effect on C57BL/6 mouse thalamocortical activity in presence of PKA inhibitor KT5720 by voltage-sensitive dye imaging method; type: functional; details: Brain
Rattus norvegicus [21] = species on record: Rattus norvegicus; assay: Increase in electronic coupling of Long-Evans rat inferior olivary neurons in presence of CaMK2 inhibitor KN93 by single-patch clamp method; type: functional
Thalamocortex [22] = assay: Induction of 40-Hz shock-stimulated C57BL/6 mouse thalamocortical activity assessed as increase in peak amplitude at 0.2 uM after 15 mins by voltage-sensitive dye imaging method; type: functional, Brain; summary of the method: as §1
Thalamocortex [23] = assay: Induction of 10-Hz shock-stimulated C57BL/6 mouse thalamocortical activity assessed as increase in peak amplitude at 100 uM after 15 mins by voltage-sensitive dye imaging method; type: functional, Brain; summary of the method: as §1
Cortex [24] = assay: Induction of 40-Hz shock-stimulated Sprague-Dawley rat cortical activity assessed as increase in peak amplitude at 0.2 uM after 15 mins by voltage-sensitive dye imaging method; type: functional; summary of the method: as §2
Rattus norvegicus [25] = species on record: Rattus norvegicus; assay: Reduction of input resistance in Long-Evans rat inferior olivary neurons at 150 uM relative to control by single-patch clamp method; type: functional
Summary of the method: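 Input resistance was probed with hyperpolarizing current pulses before and after local application of modafinil (100–150 μM).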

Cortex [26] = assay: Induction of 10-Hz shock-stimulated Sprague-Dawley rat cortical activity assessed as increase in peak amplitude at 100 uM after 15 mins by voltage-sensitive dye imaging method; type: functional; summary of the method: as §2

With NC(=O)C[S+]([O-])C(c1ccccc1)c1ccccc1 (stereo unspecified) [MODAFINIL] the Activity (Thalamocortex [1]) was 75%, the Activity (Rattus norvegicus [2]) was “Active” and the Activity (Rattus norvegicus [3]) was “Active”. For the same compound, the Activity (Rattus norvegicus [4]) was “Active”, the Activity (Thalamocortex [5]) was 31% and the Activity (Thalamocortex [6]) was 67%. The Activity (Cortex [7]) was 31%, the Activity (Thalamocortex [8]) was 70% and the Activity (Thalamocortex [9]) was 31%. For the same compound, the Activity (Cortex [10]) was 67%, the Activity (Cortex [11]) was 75% and the Activity (Thalamocortex [12]) was “inactive”. The Activity (Thalamocortex [13]) was 32%, the Activity (Cortex [14]) was 70% and the Activity (Thalamocortex [15]) was 35%. For the same compound, the Activity [16] was 70%, the Activity (Cortex [17]) was 35% and the Activity (Thalamocortex [18]) was “inactive”. The Activity (Cortex [19]) was 32%, the Activity (Thalamocortex [20]) was “Active” and the Activity (Rattus norvegicus [21]) was “inactive”. For the same compound, the Activity (Thalamocortex [22]) was 75%, the Activity (Thalamocortex [23]) was 65% and the Activity (Cortex [24]) was 75%. For the same compound, the Activity (Rattus norvegicus [25]) was “Active” and the Activity (Cortex [26]) was 65%.
